Results taken from ChEMBL document CHEMBL1138367, “Synthesis and in vivo evaluation of non-hepatotoxic acetaminophen analogs” (Bioorg Med Chem, 2007).
The source made the active and inactive calls.

Assays:
Mus musculus [1] = test: Analgesic activity in CD1 mouse assessed as acetic acid-induced writhing at 1 mmol/kg, po after 1 hr; assay type: functional
Outline: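 Mice fasted overnight, dosed orally by esophageal cannula under brief halothane, 1 mmol/kg; 1 h reading, n = 9–16 per group. Writhing induced by ip 0.4% acetic acid, 10 mL/kg, given 25 min after drug; writhes counted for 10 min starting 5 min after injection. Expressed as % analgesia ± SEM.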

Mus musculus [2] = test: Hepatotoxicity in mouse assessed as plasma GPT levels at 3.7 mmol/kg, po after 24 hrs; assay type: toxicity, organism-based; details: in vivo
Outline: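 C57BL/6 mice given a single 3.7 mmol/kg oral dose; plasma GPT measured spectrophotometrically 24 h later and reported as SF units/mL ± SD.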

[3] = Drug level in CD1 mouse urine assessed as 2-{[(4-Hydroxyphenylcarbamoyl)methyl]sulphamoyl}benzoic acid level at 3 mmol/kg, po; assay type: ADME, tissue-based; details: in vivo
Outline: (§1)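 Two-month-old CD-1 mice, fasted overnight, given a single oral 3 mmol/kg dose in Tween 20 under light halothane. Housed two per metabolic cage, with food from 6 h; urine collected on ice over 24 h. After centrifugation and filtration, analysed by HPLC–MS on a C18 column with an ammonium acetate/acetonitrile gradient; UV detection at 280, 254 and 210 nm.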

Mus musculus [4] = test: Hepatotoxicity in CD1 mouse assessed as increased plasma GPT levels at 6 mmol/kg; assay type: toxicity, organism-based; details: in vivo
Outline: (§2)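 Male CD-1 mice (20–30 g), fasted overnight, received 6 mmol/kg orally by esophageal cannula. At 24 h, blood was collected by decapitation into heparinized syringes and plasma obtained by centrifugation at 4 °C. GPT and GOT were determined with a spectrophotometric kit; n = 8–12. Mortality was recorded at 24 h.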

HepG2 [5] = test: Upregulation of Fas-ligand in HEPG2 cells by Western blot; assay type: functional, cell-based; details: Homo sapiens
Outline: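 HEPG-2 cells at 80% confluence, serum-starved 6–8 h (EMEM, 0.5% FBS), then treated with 100 µM for the times indicated at 37 °C. Fas-ligand measured by Western blot on extracts normalised for protein (15–20 µg loaded), Fas-L-specific antibody, ECL detection, densitometric quantitation.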

[6] = Hepatotoxicity in C57BL/6 mouse; assay type: toxicity, organism-based; details: in vivo
Mus musculus [7] = test: Hepatotoxicity in CD1 mouse assessed as reduction in renal glutathione levels at 6 mmol/kg; assay type: toxicity, organism-based; details: in vivo
Outline: (§3)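 Male CD-1 mice (20–30 g), fasted, given 6 mmol/kg orally; killed 3 h later and livers perfused with heparinized saline. Liver homogenized to 5% w/v and kidney to 10% w/v in 5% MPA, then centrifuged 3000g for 10 min at 4 °C. Glutathione in supernatant measured by colorimetric kit; n = 8–12.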

Mus musculus [8] = test: Hepatotoxicity in CD1 mouse assessed as reduction in hepatic glutathione levels at 6 mmol/kg; assay type: toxicity, organism-based; details: in vivo; outline: as §3
[9] = (§4) Toxicity in CD1 mouse assessed as mortality at 6 mmol/kg; assay type: organism-based; details: CD1, mouse, in vivo, 6 mmol/kg; read-out: Activity
Outline: (§5)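 CD-1 mice, fasted overnight, given a single oral dose of 6 mmol/kg by esophageal cannula under brief halothane anesthesia. Deaths recorded 24 h after dosing, expressed as a fraction of the group (n = 10).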

Mus musculus [10] = test: Analgesic activity in CD1 mouse upto 6620 umol/kg by hot plate assay; assay type: functional, organism-based
Outline: (§6)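 Oral doses given to overnight-fasted mice. Latency to lick the hind paw was recorded on a 54 ± 1 °C hot plate, with a 30 s cut-off assigned to non-responders. Testing was done blind.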

Mus musculus [11] = organism: Mus musculus; test: Analgesic activity in CD1 mouse by acetic acid-induced writhing test after 30 to 40 mins; assay type: functional
Outline: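 Overnight-fasted mice given several oral doses by esophageal cannulation under brief halothane. Acetic acid 0.4% (10 mL/kg ip) injected 25 min post-dose; writhes counted over 10 min from 5 min after injection, i.e. 30–40 min after dosing. Percent analgesia vs vehicle; two-way ANOVA with Tukey; ED50 by nonlinear regression.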

Mus musculus [12] = test: Hepatotoxicity in CD1 mouse assessed as increased plasma GOT levels at 6 mmol/kg; assay type: toxicity, organism-based; details: in vivo; outline: as §2
HepG2 [13] = test: Induction of apoptosis in HEPG2 cells at 100 uM after 6 to 8 hrs by Hoechst staining; assay type: functional, cell-based; details: Homo sapiens
Outline: (§7)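 Serum-starved HEPG-2 cells were treated 6–8 h at 37 °C (100 µM). After washing with PBS, cells were stained with Hoechst (2 µM final) for 45 min at 37 °C. Apoptotic cells were detected by confocal fluorescence microscopy.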

HepG2 [14] = test: Hepatotoxicity against HEPG2 cells at 200 uM after 6 to 8 hrs by tryptan blue exclusion test; assay type: functional, cell-based; details: Homo sapiens
Outline: (§8)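 HEPG-2 cells at 80% confluence were serum-starved 6–8 h (EMEM, 0.5% FBS), then exposed to the compound for 6–8 h at 37 °C. Cell toxicity was assessed by Trypan blue exclusion.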

Mus musculus [15] = test: Analgesic activity in CD1 mouse upto 6620 umol/kg by tail flick test; assay type: functional, organism-based
Outline: (§9)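 Oral doses given to fasted mice. A focused light beam was aimed at the tail, with intensity set for baseline latencies of 3–4 s; withdrawal latency was recorded by photoelectric cell. Testing was done blind.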

HepG2 [16] = test: Activation of CAR in HEPG2 cells at 100 uM by Western blot; assay type: functional, cell-based; details: Homo sapiens
Outline: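 HEPG-2 cells in EMEM/NEAA/10% FBS, 37 °C, 5% CO2; at 80% confluence held 6–8 h in EMEM with 0.5% FBS, then treated at 100 µM for the times indicated. CAR detected by Western blot on cell extracts (15–20 µg protein, 8–16% gel) with human CAR-specific antibody and ECL, then quantified by densitometry.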

HepG2 [17] = test: Hepatotoxicity against HEPG2 cells at 100 uM after 6 to 8 hrs by tryptan blue exclusion test; assay type: functional, cell-based; details: Homo sapiens; outline: as §8
Mus musculus [18] = organism: Mus musculus; test: Analgesic activity in CD1 mouse by formalin-induced pain model after 30 mins; assay type: functional; details: for ED50: CD1, 0.5 h
Outline: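 Oral dosing (fasted, halothane, esophageal cannula) 30 min before sc injection of 30 µL 5% buffered formalin into one hind plantar paw. Paw-licking time recorded in 5-min blocks over 90 min; mice habituated to the test box 90 min the day before. Three-way ANOVA (drug × dose × time) with Tukey; ED50 by nonlinear regression.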

Mus musculus [19] = test: Antiinflammatory activity in CD1 mouse by carrageenan-induced paw edema method; assay type: functional, organism-based
Outline: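 Male CD-1 mice dosed orally; 30 min later, under halothane, 50 µL 1% lambda-carrageenan in saline was injected into one hind plantar paw. Paw volume was measured by paw volume meter before and 4 h after injection, expressed as % of vehicle controls ± SEM; n = 4–5 per dose. Indomethacin 30 mg/kg po served as positive control.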

Mus musculus [20] = test: as §4; assay type: organism-based; details: mouse, in vivo; outline: as §5
[21] = Drug level in CD1 mouse urine assessed as unmetabolized fractions at 3 mmol/kg, po; assay type: ADME, tissue-based; details: read-out: Activity; outline: as §1
Mus musculus [22] = test: Hepatotoxicity in CD1 mouse assessed as renal glutathione levels at 6 mmol/kg; assay type: toxicity, organism-based; details: in vivo
Outline: (§10)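 Male CD-1 mice (20–30 g), fasted overnight, received 6 mmol/kg orally by esophageal cannula under brief halothane anesthesia, or vehicle. At 3 h the livers were saline-perfused. Liver was homogenized 5% w/v and kidney 10% w/v in 5% MPA, then centrifuged 3000g for 10 min at 4 C. Supernatant glutathione read colorimetrically. n = 8–12.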

Mus musculus [23] = test: Analgesic activity in CD1 mouse upto 3010 umol/kg by tail flick test; assay type: functional, organism-based; outline: as §9
Mus musculus [24] = test: Hepatotoxicity in CD1 mouse assessed as plasma GPT levels at 6 mmol/kg; assay type: toxicity, organism-based; details: in vivo
Outline: (§11)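 CD-1 mice, fasted overnight, dosed orally with 6 mmol/kg by esophageal cannula under brief halothane anesthesia, or vehicle. Blood collected after decapitation at 24 h into heparinized syringes. Plasma spun 3000 rpm for 10 min at 4 C. GPT and GOT activity measured with a spectrophotometric kit. n = 8–12.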

HepG2 [25] = test: Induction of apoptosis in HEPG2 cells by Hoechst staining; assay type: functional, cell-based; details: Homo sapiens; outline: as §7
Mus musculus [26] = test: Analgesic activity in CD1 mouse upto 3010 umol/kg by hot plate assay; assay type: functional, organism-based; outline: as §6
Mus musculus [27] = test: Hepatotoxicity in CD1 mouse assessed as hepatic glutathione levels at 6 mmol/kg; assay type: toxicity, organism-based; details: in vivo; outline: as §10
Mus musculus [28] = test: Hepatotoxicity in CD1 mouse assessed as plasma GOT levels at 6 mmol/kg; assay type: toxicity, organism-based; details: in vivo; outline: as §11
HepG2 [29] = test: Hepatotoxicity against HEPG2 cells after 6 to 8 hrs by tryptan blue exclusion test; assay type: functional, cell-based; details: Homo sapiens; outline: as §8
[30] = Drug level in CD1 mouse urine assessed as glucuronate level at 3 mmol/kg, po; assay type: ADME, tissue-based; details: in vivo; outline: as §1
[31] = Drug level in CD1 mouse urine assessed as glucuronate level; assay type: ADME, tissue-based; details: in vivo

## O=C(CCCN1C(=O)c2ccccc2S1(=O)=O)Nc1ccc(O)cc1
Mus musculus [1]
  Activity: 28.9%
Mus musculus [2]
  Activity: 82.62 U/ml

## O=C(CCCCN1C(=O)c2ccccc2S1(=O)=O)Nc1ccc(O)cc1
Mus musculus [1]
  Activity: 32.56%
Mus musculus [2]
  Activity: 44.16 U/ml

## O=C(CNS(=O)(=O)c1ccccc1C(=O)O)Nc1ccc(O)cc1
[3]
  Activity: 38.6%

## CC(=O)Nc1ccc(O)cc1 [ACETAMINOPHEN]
Mus musculus [4]
  Activity: Active
HepG2 [5]
  Activity: Active
[6]
  LD50: 3700 µmol/kg
Mus musculus [7]
  Activity: Active
Mus musculus [8]
  Activity: Active
[9]
  mortality: 40%
Mus musculus [10]
  Activity: inactive
Mus musculus [11]
  Activity: Dose-dependent effect
  ED50: 1290 µmol/kg
Mus musculus [1]
  Activity: 61.32%
Mus musculus [12]
  Activity: Active
Mus musculus [2]
  Activity: 299.01 U/ml
HepG2 [13]
  Activity: Active
HepG2 [14]
  Activity: Active
Mus musculus [15]
  Activity: inactive
HepG2 [16]
  Activity: Active
HepG2 [17]
  Activity: Active
Mus musculus [18]
  Activity: Dose-dependent effect
  ED50: 1900 µmol/kg
Mus musculus [19]
  Activity: inactive

## O=C(CCCCCN1C(=O)c2ccccc2S1(=O)=O)Nc1ccc(O)cc1
Mus musculus [1]
  Activity: 53.72%
Mus musculus [2]
  Activity: 29.52 U/ml

## O=C(CN1C(=O)c2ccccc2S1(=O)=O)Nc1ccc(O)cc1
HepG2 [5]
  Activity: inactive
Mus musculus [20]
  Activity: Not Active
[21]
  dose excreted: 0.9%
Mus musculus [22]
  Activity: Not Active
Mus musculus [11]
  Activity: Dose-dependent effect
  ED50: 640 µmol/kg
Mus musculus [23]
  Activity: inactive
Mus musculus [24]
  Activity: Not Active
Mus musculus [1]
  Activity: 62.42%
Mus musculus [2]
  Activity: 30.5 U/ml
HepG2 [25]
  Activity: inactive
HepG2 [16]
  Activity: inactive
Mus musculus [18]
  Activity: Dose-dependent effect
  ED50: 260 µmol/kg
Mus musculus [26]
  Activity: inactive
Mus musculus [27]
  Activity: Not Active
Mus musculus [28]
  Activity: Not Active
Mus musculus [19]
  Activity: inactive
HepG2 [29]
  Activity: inactive

## O=C(CN1C(=O)c2ccccc2S1(=O)=O)Nc1ccc(O[C@@H]2O[C@H](C(=O)O)[C@@H](O)[C@H](O)[C@H]2O)cc1
[30]
  Activity: 32%

## O=C(CNS(=O)(=O)c1ccccc1C(=O)O)Nc1ccc(O[C@@H]2O[C@H](C(=O)O)[C@@H](O)[C@H](O)[C@H]2O)cc1
[31]
  Activity: 23.7%

## O=C(CCN1C(=O)c2ccccc2S1(=O)=O)Nc1ccc(O)cc1
Mus musculus [1]
  Activity: 43.8%
Mus musculus [2]
  Activity: 28.85 U/ml
